High-throughput results as filed in PubChem.
DDE Tn6 FP inh = inhibitors of Tn6 peptide binding to human fibrin DD(E); P02675; Fibrin DD(E) TRITC-Tn6 fluorescence polarization displacement; inhibition, % at 8.3 µM; 0.21% of 370,000 active;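 active = inhibition above a per-campaign cutoff: mean of compounds within control limits plus 3 SD, cut at about 15% in these data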;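 note: 0% = median of all compound wells on the plate and 100% = blocking peptide control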
PLC-gamma1 inh = inhibitors of human phospholipase C gamma1. purified PLC-gamma1, fluorogenic substrate, fluorescence. 0.84% of 370,000 active. inhibition, % at 12.2 µM. P19174
Target sequence (P19174 whole entry, looked up): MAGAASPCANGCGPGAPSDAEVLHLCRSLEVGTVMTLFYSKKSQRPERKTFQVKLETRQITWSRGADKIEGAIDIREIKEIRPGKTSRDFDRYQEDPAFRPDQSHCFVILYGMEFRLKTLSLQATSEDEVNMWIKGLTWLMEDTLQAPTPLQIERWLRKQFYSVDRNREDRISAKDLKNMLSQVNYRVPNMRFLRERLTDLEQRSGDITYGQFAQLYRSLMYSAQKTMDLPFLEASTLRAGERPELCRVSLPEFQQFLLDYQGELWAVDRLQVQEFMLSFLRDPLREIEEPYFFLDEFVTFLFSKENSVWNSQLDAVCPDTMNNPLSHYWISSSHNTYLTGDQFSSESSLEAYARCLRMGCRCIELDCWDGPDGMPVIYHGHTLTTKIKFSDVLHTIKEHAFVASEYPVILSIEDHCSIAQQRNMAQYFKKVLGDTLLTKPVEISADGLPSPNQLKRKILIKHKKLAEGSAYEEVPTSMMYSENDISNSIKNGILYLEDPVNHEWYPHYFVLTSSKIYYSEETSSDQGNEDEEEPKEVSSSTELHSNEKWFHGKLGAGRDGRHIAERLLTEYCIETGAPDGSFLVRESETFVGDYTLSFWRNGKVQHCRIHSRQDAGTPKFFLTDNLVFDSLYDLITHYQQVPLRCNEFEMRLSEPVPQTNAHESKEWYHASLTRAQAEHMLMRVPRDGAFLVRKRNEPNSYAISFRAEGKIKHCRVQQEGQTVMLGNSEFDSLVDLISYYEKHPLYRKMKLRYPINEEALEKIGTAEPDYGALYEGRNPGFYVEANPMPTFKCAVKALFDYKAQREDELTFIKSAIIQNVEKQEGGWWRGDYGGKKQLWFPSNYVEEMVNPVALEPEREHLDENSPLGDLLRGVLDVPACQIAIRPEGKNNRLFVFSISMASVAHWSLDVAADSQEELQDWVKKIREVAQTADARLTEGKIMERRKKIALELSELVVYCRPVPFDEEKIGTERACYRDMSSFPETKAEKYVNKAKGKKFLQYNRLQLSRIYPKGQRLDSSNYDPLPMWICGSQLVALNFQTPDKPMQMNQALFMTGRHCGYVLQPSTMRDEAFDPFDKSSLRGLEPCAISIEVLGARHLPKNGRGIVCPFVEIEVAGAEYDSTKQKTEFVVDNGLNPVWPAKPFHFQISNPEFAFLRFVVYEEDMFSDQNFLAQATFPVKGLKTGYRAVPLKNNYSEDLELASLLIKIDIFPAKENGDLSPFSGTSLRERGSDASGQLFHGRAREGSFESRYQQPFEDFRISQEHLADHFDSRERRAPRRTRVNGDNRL
PLC-beta3 inh = inhibitors of human phospholipase C beta3. Q01970. Purified PLC-beta3, fluorogenic substrate, fluorescence. inhibition, % at 12.2 µM. 0.18% of 370,000 active; in the data active = inhibition above about 11%;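 note: 0% = median of compound wells on plate and 100% = full blocker control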
FID counter = fluorescent intercalator displacement, NS3 helicase counter-screen; DNA fluorescent intercalator displacement, fluorescence; inhibition, % at 7.9 µM; 0.17% of 290,000 active; in the data active = inhibition above about 37%;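 note: 0% = vehicle and 100% = reference compound; higher means more ethidium bromide displaced from hairpin DNA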
Tn7 DDE FP = disrupts Tn7 cyclic peptide binding to fibrin D-Dimer-E complex. AID 720508. inhibition, % at 8.3 µM. 0.13% of 370,000 active. P02675. FP displacement of FITC-Tn7 peptide from fibrin DD(E); 0% = median of compound wells per plate;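 active = inhibition above the mean of compounds falling within the control limits plus 3 SD of them, cut at about 14% in these data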;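 note: 0% = plate median of compound wells and 100% = 10 µM Aha-Tn7 peptide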
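Assay system: human fibrin DD(E). Input: DD(E) 2 µM final. Medium: Tris buffer with calcium and detergent, pH 7.8. Compound dosing: single point at 8.3 µM. Timing: 10 min plus 3 h, room temperature. Technique: fluorescence polarization of the labelled Tn7 tracer. Read-out: percent inhibition. Replicates: singlicate testing.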
PLCgamma1 ctr = inhibits human PLC-gamma1 in PLC-beta3 counter-screen | inhibition, % at 12.3 µM | purified PLC-gamma1, fluorogenic substrate, fluorescence | 3.1% of 3,300 active | shares compounds with PLC-gamma1 inh
PLCbeta3 conf = human PLC-beta3 inhibition, confirmation; 1% of 3,300 active; shares compounds with PLC-gamma1 inh; purified PLC-beta3, fluorogenic substrate fluorescence; inhibition, % at 12.3 µM; in the data active = inhibition above about 11%
An asterisk follows results filed as active; . = not tested or not shown. Rows were chosen to be rich in hits. Some 1.4% of all compounds tested hit in one or more screens of this group. Cut-off read from the data, not from the text of the source, unless noted: active = inhibition above about 9.5%; inactive = the rest.

SMILES	DDE Tn6 FP inh	PLC-gamma1 inh	PLC-beta3 inh	FID counter	Tn7 DDE FP	PLCgamma1 ctr	PLCbeta3 conf
O=C(NCC1CC1)c1csc(COCCO)n1	-3	6	13*	.	-5	0	-7
Cc1nc(-c2ccc(S(=O)(=O)Nc3cccc(Cl)c3)cc2)co1	6	-2	-9	-19	0	.	.
CCC(Sc1nc(C)cc(C)n1)C(=O)Nc1cc(C)on1 (configuration not stated)	4	11*	11*	-4	-9	-6	-1
COc1ccc(NC(=O)c2cccc3ccccc23)cc1	-1	9.9*	-4	-4	1	-8	-4
CCN(CC)CCN(Cc1cc2cc3c(cc2[nH]c1=O)OCO3)C(=S)NCc1ccco1	1	-35	-53	8	4	.	.
COc1ccc(NC(=O)Cn2nnc(C(=O)NCc3ccc(C)cc3)c2N)cc1Cl	1	13*	-6	-13	3	-2	-2
CN(C)N1C(=O)CC(NNC(=O)c2ccncc2)C1=O (configuration not stated)	-7	10*	3	3	-3	-6	2
CCNC(=O)C1(C)CCN1C(=O)CCc1cccc(Cl)c1 (configuration not stated)	-1	14*	8	.	-1	-8	-4
CC(C)C[C@H](NC1(C(=O)NCCc2c[nH]c3ccccc23)CCC1)C(=O)NCCCc1ccccc1	5	13*	7	.	-8	-7	-4
Cc1ccc(S(=O)(=O)NC2=C(N3CCN(Cc4ccccc4)CC3)C(=O)c3ccccc3C2=O)cc1	4	-1	4	6	0	.	.
C=CCn1c(SCCN2C(=O)c3ccccc3C2=O)nc2scc(-c3ccc(F)cc3)c2c1=O	-3	13*	6	.	2	-4	-2
CCOC(=O)N1CCN(C(=O)CN(c2ccc(OC)cc2)S(C)(=O)=O)CC1	2	6	11*	-5	-1	0	0
CC(=O)NC1(C(F)(F)F)N=C2SCCN2C1=O (configuration not stated)	2	-3	6	0	0	.	.
O=C(Nc1cccc(S(=O)(=O)Nc2ccc(Cl)cc2)c1)c1ccccn1	-1	9.7*	-7	.	0	-5	-3
Cc1cccc(NC(=O)CSc2nnc(-c3ccccc3)n2N)c1	-1	3	2	-6	-12	.	.
Brc1cnc(OCc2ccccc2)nc1OCc1ccccc1	-9	8	12*	.	-3	-7	-6
CCOc1ccccc1OCC(=O)NC1CCCCC1	-1	11*	4	-13	-9	-3	0
CCOC(=O)N1CCC(NS(=O)(=O)c2ccc3c(c2)CCN3C(C)=O)CC1	-5	12*	6	-9	-3	-7	-4
CCc1nnc(NC(=O)CSc2nnc(C(C)NC(=O)c3ccccc3F)n2C)s1 (configuration not stated)	-10	1	-5	-18	-3	.	.
Cc1cc(S(=O)(=O)Nc2ccc(C(=O)N3CCN(C(=O)c4ccco4)CC3)cc2)ccc1F	0	11*	4	-29	0	5	4
N#Cc1cc(-c2ccccc2)nnc1Oc1ccccc1	-9	13*	-2	3	-1	-7	-4
CC(Sc1nnc(C2CC2)n1N)C(=O)NC1CCCCC1C (configuration not stated)	-11	9.9*	3	-2	-2	-4	1
COC(=O)c1cn(-c2ccccc2)c(C)c1C(=O)OC	0	7	12*	-5	-3	-1	-2
CC(=O)Nc1cccc(Nc2nc(-c3ccccc3)nc3ccccc23)c1	-5	-230	-316	-9	3	.	.
CCc1c(C(=O)Nc2cc(C)cc(C)c2)[nH]c(C)c1C(C)=O	-2	-1	-2	-12	-5	.	.
SMILES	DDE Tn6 FP inh	PLC-gamma1 inh	PLC-beta3 inh	FID counter	Tn7 DDE FP	PLCgamma1 ctr	PLCbeta3 conf
CCCCCCCNC(=O)c1cc(-c2ccncc2)nc2ccccc12	1	8	1	-28	2	.	.
COC(=O)[C@H]1C[C@@H](c2ccccc2)[C@H](C)C1(C)C	-4	1	-1	.	-4	.	.
COC(=O)N(C)C[C@H]1OCc2cnnn2CCCC(=O)N([C@H](C)CO)C[C@@H]1C	4	0	3	.	8	.	.
CCOC(=O)c1c(C)n(-c2ccc(C)cc2)c2c(C(C(C)=O)C(=O)O)c(Br)c(O)c(O)c12 (configuration not stated)	2	-19	-25	-38	6	.	.
CC(C)CN=CC1=C(O)c2ccccc2C1=O	3	-63	-76	-1	-2	.	.
O=c1c2cccc3c2c(nn1CN1CCOCC1)-c1ccccc1-3	.	.	.	-3	.	.	.
CCN(c1ccccc1)S(=O)(=O)c1ccc(C(=O)N(CCCN(C)C)c2nc3cc4c(cc3s2)OCO4)cc1	3	0	-7	30	-2	.	.
Cc1ccc(N(CC(=O)NC2CCCC2)C(=O)CCC(=O)Nc2nc(C)cs2)cc1	-11	9.6*	-8	-28	0	-2	4
COc1ccc(NC(=S)Nc2ccc3cn[nH]c3c2)cc1	4	7	-10	-7	-3	.	.
O=C(CCCn1c(=S)[nH]c2cc3c(cc2c1=O)OCO3)N1CCN(c2ccccn2)CC1	2	2	-1	-9	-7	.	.
Cc1ccc(CN2CCC(c3cc(-c4ccc(Cl)cc4)n[nH]3)CC2)cc1	-4	11*	-2	15	-2	-3	-5
C=CCN=C1NC(c2cccc(Cl)c2)C(C(=O)OC)=C(C)N1Cc1cccc(C(F)(F)F)c1 (configuration not stated)	-7	9	12*	.	-11	-11	-7
O=C(c1ccccn1)C1CCCN(Cc2nc(Cc3cccc(F)c3)no2)C1 (configuration not stated)	-2	3	-10	-32	0	.	.
COc1ccc(CC(N)c2csc(Nc3cccc(OC)n3)n2)cc1 (configuration not stated)	-6	0	0	.	1	.	.
C=CCNC(=O)c1ccccc1NC(=O)COc1ccc(OC)cc1	8	-1	1	-11	7	.	.
CN1CCN(C(c2ccccc2)c2nnnn2C(C)(C)C)CC1 (configuration not stated)	-3	12*	5	.	0	-1	-7
c1ccc(C2=NOC(c3nnc(-c4ccccc4)o3)C2)cc1 (configuration not stated)	4	2	1	.	-4	.	.
CCOc1ccc2nc(SCC(=O)Nc3ncccn3)[nH]c2c1	2	11*	5	-2	-2	-5	-2
CCOc1ccc(S(=O)(=O)N2CCC(C(=O)N3CCCC3)CC2)cc1C	-11	11*	3	-38	6	3	2
CCCNC(=O)COC(=O)C1CCN(S(=O)(=O)c2ccc3c(c2)OCCO3)CC1	-3	1	0	.	-1	.	.
